Source: ChEMBL document CHEMBL3351764, “Design, synthesis and biological activity of flavonoid derivatives as selective agonists for neuromedin U 2 receptor” (Bioorg Med Chem, 2014)
Calls of active or inactive are those of the source. No cut-off for these calls is given here.

Key:
[1] = biological target: Neuromedin-U receptor 2 (Homo sapiens, UniProt Q9GZQ4); assay: Agonist activity at human NMU2R transfected in HEK293 cells after 7 hrs by luciferase reporter gene assay; type: cell-based
Outline: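 HEK-293 cells were stably co-transfected with a reporter gene construct and human NMU2R cDNA in pcDNA3.1(+), maintained under G418 selection at 37 °C in 5% CO2, then seeded and incubated overnight. Compounds were added at various concentrations for 7 h at 37 °C, followed by Bright-Glo luciferase read-out. Forskolin and NMU served as positive controls. EC50 was fitted by four-parameter logistic regression; means ± SEM of three independent experiments.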

[2] = biological target: Melanocortin receptor 4 (Homo sapiens) (UniProt P32245); assay: Agonist activity at human MC4 receptor at 100 uM to 5 mM
Melanocortin receptor 4 (Homo sapiens), sequence (P32245 whole entry): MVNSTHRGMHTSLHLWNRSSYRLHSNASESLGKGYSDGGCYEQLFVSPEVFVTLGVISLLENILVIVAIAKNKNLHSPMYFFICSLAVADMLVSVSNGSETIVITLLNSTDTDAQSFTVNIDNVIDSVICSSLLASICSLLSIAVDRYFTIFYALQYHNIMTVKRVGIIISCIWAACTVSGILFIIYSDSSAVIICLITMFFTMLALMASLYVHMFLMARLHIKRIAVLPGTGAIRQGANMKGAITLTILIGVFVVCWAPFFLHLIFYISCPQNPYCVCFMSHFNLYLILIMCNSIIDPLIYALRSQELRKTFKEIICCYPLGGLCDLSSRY

[3] = biological target: Adrenocorticotropic hormone receptor (Mus musculus) (UniProt Q64326); assay: Agonist activity at mouse MC2 receptor at 100 uM to 5 mM
Adrenocorticotropic hormone receptor (Mus musculus), sequence (Q64326 whole entry): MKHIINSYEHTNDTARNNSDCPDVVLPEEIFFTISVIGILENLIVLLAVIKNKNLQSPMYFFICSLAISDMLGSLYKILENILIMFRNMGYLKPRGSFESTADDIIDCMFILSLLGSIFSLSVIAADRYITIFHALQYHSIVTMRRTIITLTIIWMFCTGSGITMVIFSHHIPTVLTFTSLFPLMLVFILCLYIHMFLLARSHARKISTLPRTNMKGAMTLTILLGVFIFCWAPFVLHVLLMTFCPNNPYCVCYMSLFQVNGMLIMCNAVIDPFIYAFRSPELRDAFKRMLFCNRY

[4] = biological target: Melanocortin receptor 4 (Mus musculus) (UniProt P56450); assay: Agonist activity at mouse MC4 receptor at 100 uM to 5 mM
Melanocortin receptor 4 (Mus musculus), sequence (P56450 whole entry): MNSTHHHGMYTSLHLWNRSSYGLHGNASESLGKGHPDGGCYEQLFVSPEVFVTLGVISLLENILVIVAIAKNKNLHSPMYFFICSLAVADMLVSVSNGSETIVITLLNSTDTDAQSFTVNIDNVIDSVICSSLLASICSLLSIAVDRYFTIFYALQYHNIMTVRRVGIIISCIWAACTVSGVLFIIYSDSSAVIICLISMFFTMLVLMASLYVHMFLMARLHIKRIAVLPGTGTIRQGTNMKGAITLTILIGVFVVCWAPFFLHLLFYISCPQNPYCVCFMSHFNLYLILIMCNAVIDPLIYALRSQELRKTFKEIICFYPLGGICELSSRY

[5] = biological target: T1, 5-hydroxytryptamine receptor 2C (Homo sapiens) (UniProt P28335); assay: Agonist activity at human 5HT2C receptor at 100 uM to 5 mM
T1 sequence (whole entry): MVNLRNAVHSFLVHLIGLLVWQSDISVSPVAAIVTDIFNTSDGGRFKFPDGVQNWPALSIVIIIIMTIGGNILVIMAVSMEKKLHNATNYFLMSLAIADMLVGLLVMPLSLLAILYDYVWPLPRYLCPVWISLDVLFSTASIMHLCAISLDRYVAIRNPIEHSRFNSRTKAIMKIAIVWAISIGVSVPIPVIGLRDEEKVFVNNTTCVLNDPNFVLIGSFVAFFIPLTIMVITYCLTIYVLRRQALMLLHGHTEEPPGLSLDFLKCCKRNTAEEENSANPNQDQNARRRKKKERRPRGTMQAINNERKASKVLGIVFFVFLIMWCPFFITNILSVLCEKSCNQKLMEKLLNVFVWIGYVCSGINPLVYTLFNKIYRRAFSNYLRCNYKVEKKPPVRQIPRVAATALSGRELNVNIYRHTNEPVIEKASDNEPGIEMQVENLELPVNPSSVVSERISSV

[6] = biological target: T2, Muscarinic acetylcholine receptor M1 (Homo sapiens) (UniProt P11229); assay: Agonist activity at human M1 receptor at 100 uM to 5 mM
T2 sequence (whole entry): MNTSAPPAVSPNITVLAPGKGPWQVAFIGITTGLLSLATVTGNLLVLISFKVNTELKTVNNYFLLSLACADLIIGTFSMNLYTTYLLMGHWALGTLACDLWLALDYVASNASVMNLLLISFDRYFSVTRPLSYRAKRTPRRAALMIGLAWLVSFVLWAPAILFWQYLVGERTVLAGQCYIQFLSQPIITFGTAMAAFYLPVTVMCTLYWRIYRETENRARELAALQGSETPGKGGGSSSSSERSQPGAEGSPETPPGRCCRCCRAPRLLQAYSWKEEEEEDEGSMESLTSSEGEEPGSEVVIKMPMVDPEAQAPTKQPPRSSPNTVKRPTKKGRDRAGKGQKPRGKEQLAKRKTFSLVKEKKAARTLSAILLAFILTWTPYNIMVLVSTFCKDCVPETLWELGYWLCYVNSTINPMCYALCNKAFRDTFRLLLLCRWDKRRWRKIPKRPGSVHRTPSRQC

[7] = biological target: D(1A) dopamine receptor (Homo sapiens) (UniProt P21728); assay: Agonist activity at human D1 receptor at 100 uM to 5 mM
D(1A) dopamine receptor (Homo sapiens), sequence (P21728 whole entry): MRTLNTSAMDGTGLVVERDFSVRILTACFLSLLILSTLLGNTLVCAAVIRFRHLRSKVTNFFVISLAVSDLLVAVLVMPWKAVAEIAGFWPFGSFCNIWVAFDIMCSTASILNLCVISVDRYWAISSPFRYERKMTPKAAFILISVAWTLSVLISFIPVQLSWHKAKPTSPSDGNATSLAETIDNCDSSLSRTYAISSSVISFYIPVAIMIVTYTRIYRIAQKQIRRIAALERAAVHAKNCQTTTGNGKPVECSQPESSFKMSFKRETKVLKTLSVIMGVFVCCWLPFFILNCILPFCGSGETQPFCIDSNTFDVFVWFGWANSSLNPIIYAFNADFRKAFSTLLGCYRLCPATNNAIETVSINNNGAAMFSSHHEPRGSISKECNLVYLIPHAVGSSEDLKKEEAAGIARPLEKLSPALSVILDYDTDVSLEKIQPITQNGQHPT

[8] = biological target: T3, Adenosine receptor A1 (Homo sapiens) (UniProt P30542); assay: Agonist activity at human A1 receptor at 100 uM to 5 mM
T3 sequence (whole entry): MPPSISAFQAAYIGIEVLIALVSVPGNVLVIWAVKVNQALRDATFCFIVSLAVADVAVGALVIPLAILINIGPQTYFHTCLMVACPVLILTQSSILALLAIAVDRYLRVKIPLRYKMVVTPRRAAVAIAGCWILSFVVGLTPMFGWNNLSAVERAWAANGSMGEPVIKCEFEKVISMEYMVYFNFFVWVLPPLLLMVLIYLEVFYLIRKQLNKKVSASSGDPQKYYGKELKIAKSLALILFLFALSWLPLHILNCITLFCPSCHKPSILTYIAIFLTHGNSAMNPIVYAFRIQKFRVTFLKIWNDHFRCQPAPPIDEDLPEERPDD

[9] = biological target: Adenosine receptor A2a (Homo sapiens) (UniProt P29274); assay: Agonist activity at human A2a receptor at 100 uM to 5 mM
Adenosine receptor A2a (Homo sapiens), sequence (P29274 whole entry): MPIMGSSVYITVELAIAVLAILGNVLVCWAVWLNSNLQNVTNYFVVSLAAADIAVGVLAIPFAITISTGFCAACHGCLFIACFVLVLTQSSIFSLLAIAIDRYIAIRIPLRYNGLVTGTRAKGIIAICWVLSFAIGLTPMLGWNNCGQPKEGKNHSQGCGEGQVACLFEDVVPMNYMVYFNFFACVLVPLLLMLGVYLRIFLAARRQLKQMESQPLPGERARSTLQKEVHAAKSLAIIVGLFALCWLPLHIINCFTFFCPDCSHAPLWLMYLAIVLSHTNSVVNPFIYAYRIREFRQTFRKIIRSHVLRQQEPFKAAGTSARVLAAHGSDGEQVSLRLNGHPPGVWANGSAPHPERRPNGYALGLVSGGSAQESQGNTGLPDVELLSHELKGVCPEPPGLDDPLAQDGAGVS

[10] = biological target: T4, Adenosine receptor A3 (Homo sapiens) (UniProt P0DMS8); assay: Agonist activity at human A3 receptor at 100 uM to 5 mM
T4 sequence (whole entry): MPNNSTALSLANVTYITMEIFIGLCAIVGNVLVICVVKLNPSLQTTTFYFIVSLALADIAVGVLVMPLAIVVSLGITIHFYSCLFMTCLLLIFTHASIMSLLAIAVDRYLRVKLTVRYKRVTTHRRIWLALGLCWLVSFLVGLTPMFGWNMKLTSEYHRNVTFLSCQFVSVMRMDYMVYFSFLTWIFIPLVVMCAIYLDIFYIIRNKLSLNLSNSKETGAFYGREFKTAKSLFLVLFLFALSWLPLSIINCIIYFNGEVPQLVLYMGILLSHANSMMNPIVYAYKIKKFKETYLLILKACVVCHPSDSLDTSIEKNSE

Neuromedin-U receptor 2, sequence (Q9GZQ4 whole entry): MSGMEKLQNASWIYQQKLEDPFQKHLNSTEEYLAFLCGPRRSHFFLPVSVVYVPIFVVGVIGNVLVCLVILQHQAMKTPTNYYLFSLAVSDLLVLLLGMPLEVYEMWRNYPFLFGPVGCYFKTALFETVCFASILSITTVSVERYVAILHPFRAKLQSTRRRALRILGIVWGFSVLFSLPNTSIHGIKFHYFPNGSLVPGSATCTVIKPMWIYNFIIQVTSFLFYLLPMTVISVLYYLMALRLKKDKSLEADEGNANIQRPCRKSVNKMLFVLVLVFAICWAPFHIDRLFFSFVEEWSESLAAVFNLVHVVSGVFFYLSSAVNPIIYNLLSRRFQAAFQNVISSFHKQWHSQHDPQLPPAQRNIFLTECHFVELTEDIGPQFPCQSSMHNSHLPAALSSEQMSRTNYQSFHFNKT

Row | SMILES | EC50 ([1]; hek293) | Activity [2] | Activity [3] | Activity [4] | Activity [5] | Activity [6] | Activity [7] | Activity [8] | Activity [9] | Activity [10] | EC50 ([1]; read-out: EC50) [µM]
1 | O=c1c(O)c(-c2ccc(O)c(O)c2)oc2ccccc12 | Not Active | inactive | inactive | inactive | inactive | inactive | inactive | inactive | inactive | inactive | –
2 | CN(C)c1ccc(-c2oc3ccccc3c(=O)c2O)cc1 | Not Active | inactive | inactive | inactive | inactive | inactive | inactive | inactive | inactive | inactive | –
3 | O=c1c(O)c(-c2cc(Br)ccc2F)oc2ccccc12 | – | inactive | inactive | inactive | inactive | inactive | inactive | inactive | inactive | inactive | 14
4 | COc1ccc(-c2cc(=O)c3ccccc3o2)cc1O | Not Active | inactive | inactive | inactive | inactive | inactive | inactive | inactive | inactive | inactive | –
5 | COc1cc(-c2cc(=O)c3ccccc3o2)ccc1O | Not Active | inactive | inactive | inactive | inactive | inactive | inactive | inactive | inactive | inactive | –
6 | CCOC(=O)COc1c(-c2cc(Br)ccc2F)oc2ccccc2c1=O | Not Active | inactive | inactive | inactive | inactive | inactive | inactive | inactive | inactive | inactive | –
7 | O=c1cc(-c2ccc(Cl)cc2Cl)oc2ccccc12 | Not Active | inactive | inactive | inactive | inactive | inactive | inactive | inactive | inactive | inactive | –
8 | O=c1c(O)c(-c2ccc(Cl)cc2Cl)oc2ccccc12 | Not Active | inactive | inactive | inactive | inactive | inactive | inactive | inactive | inactive | inactive | –
9 | O=c1c(O)c(-c2ccccc2F)oc2ccccc12 | – | inactive | inactive | inactive | inactive | inactive | inactive | inactive | inactive | inactive | 37.3
10 | O=c1c(O)c(-c2ccc(O)cc2)oc2ccccc12 | Not Active | inactive | inactive | inactive | inactive | inactive | inactive | inactive | inactive | inactive | –
11 | O=c1c(O)c(-c2cccc(Cl)c2)oc2ccccc12 | Not Active | inactive | inactive | inactive | inactive | inactive | inactive | inactive | inactive | inactive | –
12 | O=c1c(O)c(-c2cccc(Br)c2)oc2ccccc12 | Not Active | inactive | inactive | inactive | inactive | inactive | inactive | inactive | inactive | inactive | –
13 | COc1ccc(F)c(-c2oc3ccccc3c(=O)c2O)c1 | – | inactive | inactive | inactive | inactive | inactive | inactive | inactive | inactive | inactive | 253
